The values that follow come from PubChem BioAssay AID602422 (The Scripps Research Institute Molecular Screening Center, 2012).

The assay relates to ATP-dependent helicase/nuclease AddAB (Helicobacter pylori 26695). Put plainly: AddAB nuclease inhibitors, single dose, late-stage follow-up, biochemical, radioactivity, purified enzyme, 100 µM, powder samples (AID 602422). Particulars: [3H]-dsDNA TCA-soluble nuclease assay, at 100 µM, hits give low values. The gist of the method: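 Test system: purified AddAB / Reagent: tritiated phage T7 dsDNA substrate at 6 µM nucleotides (2 µg/mL) / Timing: nuclease reaction for 20 min at 37 °C / Detection: scintillation counting of acid (TCA)-soluble radioactive DNA product / Read-out: percent nuclease activity versus DMSO control, minus enzyme-free background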

Each structure is given as a SMILES string. “And” between values parts separate entries of the source, which are not always exact repeats. Equal values may be shown once. The source made the active and inactive calls.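 The calls were made as follows: active = remaining nuclease activity at or below 52% of the solvent-only control at any tested dose; inactive = above 52% at every tested dose.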

As for `N#Cc1c(NC(=O)c2ccco2)sc2c1CCC2`, the remaining nuclease activity was 41%. For `CCn1cc(C(=O)O)c(=O)c2cc(F)c(N3CCN(C(=S)Nc4cccc(C(F)(F)F)c4)CC3)cc21`, the remaining nuclease activity was 9%.

As to `CCn1cc(C(=O)O)c(=O)c2cnc(N3CCN(C(=S)Nc4ccc(F)cc4)CC3)nc21`, the remaining nuclease activity is 43%.

Consider `Cc1ccc(C(=O)Nc2sc3c(c2C#N)CCCCC3)o1`, for which the remaining nuclease activity was 72% (inactive).

Consider `CCn1cc(C(=O)O)c(=O)c2cnc(N3CCN(C(=S)NCc4ccccc4)CC3)nc21`, for which the remaining nuclease activity is 55% (inactive). In the case of `CCn1cc(C(=O)O)c(=O)c2cnc(N3CCN(C(=S)NC(C)c4ccccc4)CC3)nc21` (stereo not drawn) it was 13%; in that of `Cc1sc(NC(=O)c2ccc(Br)o2)c(C#N)c1C`, 40%; in that of `CCn1cc(C(=O)O)c(=O)c2cnc(N3CCN(C(=O)Nc4ccccc4)CC3)nc21`, 92% (inactive). With `N#Cc1c(NC(=O)c2ccc([N+](=O)[O-])o2)sc2c1CCCC2`, the remaining nuclease activity was 92% (inactive). With `CCn1cc(C(=O)O)c(=O)c2cnc(N3CCN(C(=S)Nc4ccc5c(c4)OCCO5)CC3)nc21`, the remaining nuclease activity is 62% (inactive).

Take `CCC(C)(C)C1CCc2c(sc(NC(=O)c3cnccn3)c2C#N)C1` (stereo not drawn): the remaining nuclease activity was 103% (inactive).

In the case of `CCn1cc(C(=O)O)c(=O)c2cnc(N3CCN(C(=S)Nc4ccccc4C)CC3)nc21`, the remaining nuclease activity was 81% (inactive). In the case of `N#Cc1c(NC(=O)c2ccccc2C(=O)O)sc2c1CCCC2` it was 55% (inactive); in that of `NC(=O)c1c(NC(=O)c2cnccn2)sc2c1CCCC2`, 87% (inactive). `C=CCNC(=S)N1CCN(c2ncc3c(=O)c(C(=O)O)cn(CC)c3n2)CC1`: the remaining nuclease activity was 93% (inactive). In the case of `CCn1cc(C(=O)O)c(=O)c2cnc(N3CCN(C(=S)NC(=O)c4ccco4)CC3)nc21` it was 89% (inactive); in that of `COC(=O)c1c(-c2cccc(C)c2)csc1NC(=O)c1cnccn1`, 88% (inactive). Take `CCn1cc(C(=O)O)c(=O)c2cnc(N3CCN(C(=S)Nc4ccccc4F)CC3)nc21`: the remaining nuclease activity was 74% (inactive). In the case of `N#Cc1c(NC(=O)c2cnccn2)sc2c1CCCCCC2` it was 70% (inactive); in that of `CCn1cc(C(=O)O)c(=O)c2cnc(N3CCN(C(=S)NC(=O)c4ccccc4Cl)CC3)nc21`, 93% (inactive). Then `N#Cc1c(NC(=O)c2cccc(F)c2)sc2c1CCCC2`, with 65% (inactive); and `Cc1ccc(C(=O)Nc2sc3c(c2C#N)CCC3)o1`, with 98% (inactive); and `CCn1cc(C(=O)O)c(=O)c2cnc(N3CCN(C(=S)Nc4ccccc4OC)CC3)nc21`, with 68% (inactive). In the case of `CCn1cc(C(=O)O)c(=O)c2cnc(N3CCN(C(=S)NC(=O)c4cccnc4)CC3)nc21` it was 101% (inactive). Consider `CCn1cc(C(=O)O)c(=O)c2cnc(N3CCN(C(=S)Nc4cccc(C(F)(F)F)c4)CC3)nc21`, for which the remaining nuclease activity was 8%. In the case of `Nc1c(NC(=O)c2ccc([N+](=O)[O-])o2)sc2c1CCCC2` it was 116% (inactive); in that of `CC1CCc2c(sc(NC(=O)c3ccc([N+](=O)[O-])o3)c2C#N)C1` (stereo not drawn), 89% (inactive). As to `CSc1ncc(Cl)c(C(=O)Nc2sc3c(c2C#N)CCC(C)C3)n1` (stereo not drawn), the remaining nuclease activity is 100% (inactive).

Regarding `N#Cc1c(NC(=O)c2cc(-c3ccccc3)on2)sc2c1CCCC2`, the remaining nuclease activity was 42%. Turning to `CC1CCc2c(sc(NC(=O)c3cccs3)c2C#N)C1` (stereo not drawn), the remaining nuclease activity is 92% (inactive).

With `CCn1cc(C(=O)O)c(=O)c2cnc(N3CCN(C(=S)NC)CC3)nc21`, the remaining nuclease activity is 101% (inactive). Then `CCn1cc(C(=O)O)c(=O)c2cnc(N3CCN(C(=S)Nc4ccccc4Cl)CC3)nc21`, with 74% (inactive); and `CCn1cc(C(=O)O)c(=O)c2cnc(N3CCN(C(=S)Nc4ccccc4C(F)(F)F)CC3)nc21`, with 90% (inactive); and `CC1CCc2c(sc(NC(=O)c3ccc([N+](=O)[O-])o3)c2N)C1` (stereo not drawn), with 128% (inactive). In the case of `CC1(C)Cc2c(sc(NC(=O)c3ccco3)c2C#N)CO1` it was 69% (inactive). In the case of `CC1CCc2c(sc(NC(=O)c3cnccn3)c2C#N)C1` (stereo not drawn) it was 91% (inactive); in that of `CCn1cc(C(=O)O)c(=O)c2cnc(N3CCNCC3)nc21`, 103% (inactive); in that of `CCn1cc(C(=O)O)c(=O)c2cnc(N3CCN(C(=S)Nc4ccc5c(c4)OCO5)CC3)nc21`, 46%. As to `CCn1cc(C(=O)O)c(=O)c2cnc(N3CCN(C(=S)Nc4ccccc4)CC3)nc21`, the remaining nuclease activity is 83% (inactive). Then `CSc1ncc(Cl)c(C(=O)Nc2sc3c(c2C(=O)NC2CCS(=O)(=O)C2)CCC(C)C3)n1` (stereo not drawn), with 77% (inactive); and `COC(=O)c1c(NC(=O)c2cnccn2)sc2c1CCCC2`, with 93% (inactive); and `CCn1cc(C(=O)O)c(=O)c2cnc(N3CCN(C(=S)Nc4ccc(Cl)cc4)CC3)nc21`, with 19%. `CCn1cc(C(=O)O)c(=O)c2cnc(N3CCN(C(=S)NC(=O)c4cccc(C)c4)CC3)nc21`: the remaining nuclease activity is 95% (inactive). As to `N#Cc1c(NC(=O)C2CC=CCC2C(=O)O)sc2c1CCC2` (stereo not drawn), the remaining nuclease activity is 92% (inactive). Regarding `N#Cc1c(NC(=O)c2ccccc2)sc2c1CCC2`, the remaining nuclease activity is 111% (inactive). For `CCn1cc(C(=O)O)c(=O)c2cnc(N3CCN(C(=S)NC4CC5CCC4C5)CC3)nc21` (stereo not drawn), the remaining nuclease activity was 6%.

For the compound `Cc1sc(NC(=O)c2cnccn2)c(C(=O)OC(C)C)c1-c1ccccc1`, the remaining nuclease activity was 33%. Then `N#Cc1c(NC(=O)c2cnccn2)sc2c1CCCC2`, with 10% and 36%. `COC(=O)c1c(-c2ccccc2)csc1NC(=O)c1cnccn1`: the remaining nuclease activity was 31%.

Consider `N#Cc1c(NC(=O)c2ccc(-c3ccccc3[N+](=O)[O-])o2)sc2c1CCCC2`, for which the remaining nuclease activity was 73% (inactive).

With `CCn1cc(C(=O)O)c(=O)c2cc(F)c(N3CCN(C(=S)Nc4ccccc4C(F)(F)F)CC3)cc21`, the remaining nuclease activity was 51%. With `Cn1nccc1C(=O)Nc1sc2c(c1C#N)CCCC2`, the remaining nuclease activity was 71% (inactive).

In the case of `CNC(=O)c1c(NC(=O)c2nc(SCc3ccccc3)ncc2Cl)sc2c1CCCC2`, the remaining nuclease activity was 21%.
